Assay results as given in ChEMBL document CHEMBL4011632, “Design, Synthesis, and Evaluation of Thiazolidine-2,4-dione Derivatives as a Novel Class of Glutaminase Inhibitors” (J Med Chem, 2017).
pIC50: −log10 of the molar value. Activity calls are given as the source filed them. The calls are words filed in the database; no cut-off is given here.

Experiments:
ASPC1 [1] = assay: Antitumor activity against human Aspc-1 cells xenografted in Balb/cAnN.Cg-Foxn1nu/CrlNarl mouse assessed as tumor growth inhibition at 25 mg/kg, ip once daily administered for 5 days followed by 2 days without dosing for 68 days relative to control; format: functional; conditions: read-out: TGI
Summary of the method: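 Male nude mice (7−8 weeks, 18−22 g) received 4.5 × 10^6 AsPC-1 cells sc in the right flank, in HBSS mixed 1:1 with Matrigel. Mice were randomized once mean tumor reached ~100 mm3 (day 1). Dosing was ip once daily, 5 days on/2 days off, with 2% DMSO/PBS as vehicle. Tumors were measured twice weekly, V = ab²/2. %TGI = [1 − ((Tt − T0)/(Ct − C0))] × 100 from median volumes; Student's t test.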

Mus musculus [2] = assay: Toxicity in BALB/CAnN.Cg-Foxn1nu/CrlNarl mouse xenografted with human Aspc-1 cells assessed as loss in body weight at 25 to50 mg/kg, ip once daily administered for 5 days followed by 2 days without dosing for 68 days relative to control; format: organism-based, BALB/C; conditions: in vivo, 1632 h
ASPC1 [3] = assay: Synergistic cytotoxicity against human Aspc-1 cells assessed as reduction in cell viability at ED50 in presence of doxorubicin by MTS assay; format: functional
Summary of the method: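 AsPC-1 cells treated with compound combinations and viability read by MTS. Combination index at ED50, ED75 and ED90 calculated by the Chou−Talalay method. CI = 1 additive, <1 synergism, >1 antagonism. Representative of three independent experiments.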

HCC1806 = assay: Synergistic cytotoxicity against human HCC1806 cells assessed as reduction in cell viability at ED50 in presence of BPTES by MTS assay; format: functional
Summary of the method: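 HCC1806 breast carcinoma cells seeded at 3000 cells/well and co-treated with the inhibitor and BPTES; viability read by MTS. […] Three independent experiments.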

[4] = molecular target: T1, Peroxisome proliferator-activated receptor delta (Homo sapiens) (UniProt Q03181); assay: Transactivation of GAL4-DBD fused human PPARdelta LBD (165 to 441 residues) expressed in African green monkey CV1 cells after 18 to 24 hrs by luciferase reporter gene assay; format: cell-based
T1 sequence (whole entry): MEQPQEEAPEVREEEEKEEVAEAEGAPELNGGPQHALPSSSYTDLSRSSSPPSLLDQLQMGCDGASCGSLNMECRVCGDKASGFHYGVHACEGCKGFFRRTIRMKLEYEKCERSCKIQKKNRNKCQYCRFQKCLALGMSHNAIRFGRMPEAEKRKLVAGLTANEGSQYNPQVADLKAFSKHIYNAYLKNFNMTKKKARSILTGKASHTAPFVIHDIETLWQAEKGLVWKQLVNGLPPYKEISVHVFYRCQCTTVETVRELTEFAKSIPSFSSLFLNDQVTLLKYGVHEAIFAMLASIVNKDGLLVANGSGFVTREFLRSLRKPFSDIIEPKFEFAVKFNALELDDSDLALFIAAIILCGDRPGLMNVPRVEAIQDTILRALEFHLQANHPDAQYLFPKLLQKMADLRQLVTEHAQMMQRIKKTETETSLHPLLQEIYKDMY

[5] = molecular target: T2, Peroxisome proliferator-activated receptor gamma (Homo sapiens) (UniProt P37231); assay: Transactivation of GAL4-DBD fused human PPARgamma LBD (199 to 477 residues) expressed in African green monkey CV1 cells after 18 to 24 hrs by luciferase reporter gene assay; format: cell-based
T2 sequence (whole entry): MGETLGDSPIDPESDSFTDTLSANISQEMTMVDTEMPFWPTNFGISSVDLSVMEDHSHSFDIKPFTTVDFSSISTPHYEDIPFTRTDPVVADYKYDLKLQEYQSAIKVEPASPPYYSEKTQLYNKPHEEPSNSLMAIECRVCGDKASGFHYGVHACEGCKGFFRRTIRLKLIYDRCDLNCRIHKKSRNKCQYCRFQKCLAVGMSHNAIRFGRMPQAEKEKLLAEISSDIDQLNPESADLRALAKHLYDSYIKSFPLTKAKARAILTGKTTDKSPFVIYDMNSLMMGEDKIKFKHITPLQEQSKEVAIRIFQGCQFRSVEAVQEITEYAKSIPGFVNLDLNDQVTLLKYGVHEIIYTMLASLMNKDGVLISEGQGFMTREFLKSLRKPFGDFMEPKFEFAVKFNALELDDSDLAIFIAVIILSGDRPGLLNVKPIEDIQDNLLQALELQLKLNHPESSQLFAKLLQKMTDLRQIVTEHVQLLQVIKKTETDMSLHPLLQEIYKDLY

[6] = molecular target: Glutaminase 1/2 (Homo sapiens) (UniProt O94925+Q9UI32); conditions: 3.13 to 100 uM
[7] = Inhibition of recombinant human His-tagged KGA S384A mutant expressed in Escherichia coli BL21(DE3)pLysS using glutamine substrate preincubated for 10 mins followed by substrate addition measured after 60 mins
[8] = Inhibition of recombinant human His-tagged KGA R387A mutant expressed in Escherichia coli BL21(DE3)pLysS using glutamine substrate preincubated for 10 mins followed by substrate addition measured after 60 mins
[9] = Inhibition of recombinant human His-tagged KGA R387L mutant expressed in Escherichia coli BL21(DE3)pLysS using glutamine substrate preincubated for 10 mins followed by substrate addition measured after 60 mins
[10] = Inhibition of recombinant human His-tagged KGA K507A mutant expressed in Escherichia coli BL21(DE3)pLysS using glutamine substrate preincubated for 10 mins followed by substrate addition measured after 60 mins
Homo sapiens [11] = species: Homo sapiens; assay: Selectivity ratio of IC50 for recombinant human His-tagged KGA S384A mutant expressed in Escherichia coli BL21(DE3)pLysS to IC50 for human His-tagged KGA (L123 to L669 residues) expressed in Escherichia coli BL21(DE3)pLysS
Homo sapiens [12] = species: Homo sapiens; assay: Selectivity ratio of IC50 for recombinant human His-tagged KGA R387A mutant expressed in Escherichia coli BL21(DE3)pLysS to IC50 for human His-tagged KGA (L123 to L669 residues) expressed in Escherichia coli BL21(DE3)pLysS
Homo sapiens [13] = species: Homo sapiens; assay: Selectivity ratio of IC50 for recombinant human His-tagged KGA R387L mutant expressed in Escherichia coli BL21(DE3)pLysS to IC50 for human His-tagged KGA (L123 to L669 residues) expressed in Escherichia coli BL21(DE3)pLysS
[14] = Cmax in Sprague-Dawley rat at 1 mg/kg, po by HPLC-MS analysis; format: ADME, organism-based; parameters: dose 1 mg/kg, route oral; conditions: in vivo
Summary of the method: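 Male rats (330−380 g, 9−10 weeks old), jugular-vein cannulated 1 day before dosing, n = 3. Dosed iv in DMA/PEG400 (20%/80%, v/v) or po in 1% CMC/0.5% Tween-80. Blood (100 μL) drawn at 0, 2 min, 5 min (iv only), 15 and 30 min, and 1, 2, 4, 6, 8 and 24 h. Plasma measured by LC-MS/MS; parameters from noncompartmental analysis.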

Mus musculus [15] = assay: Toxicity in BALB/CAnN.Cg-Foxn1nu/CrlNarl mouse xenografted with human Aspc-1 cells assessed as overt toxicity at 25 to 50 mg/kg, ip once daily administered for 5 days followed by 2 days without dosing for 43 days; format: organism-based, BALB/C; conditions: in vivo

Glutaminase 1/2 (Homo sapiens), sequence (O94925 whole entry, looked up): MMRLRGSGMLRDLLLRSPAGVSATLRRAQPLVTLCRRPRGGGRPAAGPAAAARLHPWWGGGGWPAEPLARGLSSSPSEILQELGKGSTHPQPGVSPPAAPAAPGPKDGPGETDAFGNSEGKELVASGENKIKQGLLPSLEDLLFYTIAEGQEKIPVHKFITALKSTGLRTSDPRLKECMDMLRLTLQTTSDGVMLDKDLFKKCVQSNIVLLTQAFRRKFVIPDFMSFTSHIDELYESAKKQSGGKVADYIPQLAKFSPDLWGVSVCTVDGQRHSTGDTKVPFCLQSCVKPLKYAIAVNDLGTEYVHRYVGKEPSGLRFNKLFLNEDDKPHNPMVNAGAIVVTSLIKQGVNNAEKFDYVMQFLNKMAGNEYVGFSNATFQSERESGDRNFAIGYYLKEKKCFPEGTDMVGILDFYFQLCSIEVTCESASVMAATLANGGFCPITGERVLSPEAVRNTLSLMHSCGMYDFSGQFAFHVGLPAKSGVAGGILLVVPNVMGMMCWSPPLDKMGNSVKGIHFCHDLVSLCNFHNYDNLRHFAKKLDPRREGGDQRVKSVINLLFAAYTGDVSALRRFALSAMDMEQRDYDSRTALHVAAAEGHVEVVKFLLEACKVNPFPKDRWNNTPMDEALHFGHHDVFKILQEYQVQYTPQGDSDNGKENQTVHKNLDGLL
Glutaminase 1/2 (Homo sapiens), sequence (Q9UI32 whole entry, looked up): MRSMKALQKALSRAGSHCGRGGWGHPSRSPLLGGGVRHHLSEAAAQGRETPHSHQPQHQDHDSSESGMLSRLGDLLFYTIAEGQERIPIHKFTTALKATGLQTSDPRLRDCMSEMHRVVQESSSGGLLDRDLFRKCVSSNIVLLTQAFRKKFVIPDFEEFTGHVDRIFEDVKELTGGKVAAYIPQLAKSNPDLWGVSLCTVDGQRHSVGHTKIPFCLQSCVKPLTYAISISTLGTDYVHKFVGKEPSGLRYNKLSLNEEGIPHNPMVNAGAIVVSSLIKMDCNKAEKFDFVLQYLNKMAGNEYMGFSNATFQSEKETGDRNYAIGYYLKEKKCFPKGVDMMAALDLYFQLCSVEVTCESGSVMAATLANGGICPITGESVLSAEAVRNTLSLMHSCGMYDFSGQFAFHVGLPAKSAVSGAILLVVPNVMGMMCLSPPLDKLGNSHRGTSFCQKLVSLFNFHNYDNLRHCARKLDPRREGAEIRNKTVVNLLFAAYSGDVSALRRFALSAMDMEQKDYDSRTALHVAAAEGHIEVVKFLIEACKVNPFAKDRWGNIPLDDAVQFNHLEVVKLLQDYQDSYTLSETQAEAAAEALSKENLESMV

SMILES	inhibition in vivo at 25 mg/kg (ASPC1 [1]) [%]	Activity (Mus musculus [2]) [%]	CI (ASPC1 [3])	CI (HCC1806)	Activity [4]	Activity [5]	inhibition [6]	pIC50 [7]	pIC50 [8]	pIC50 [9]	pIC50 [10]	Ratio IC50 (Homo sapiens [11])	Ratio IC50 (Homo sapiens [12])	Ratio IC50 (Homo sapiens [13])	Cmax [14] [ng/mL]	Activity (Mus musculus [15])
O=C1NC(=O)/C(=C/c2ccc(-c3ccc(-n4c(-c5cccs5)cc(/C=C5\SC(=O)NC5=O)c4-c4cccs4)cc3)cc2)S1	2.3	> 10	0.45 - 0.68	0.13 - 0.14	inactive	inactive	Active	–	–	–	–	–	–	–	–	–
Cc1cc(/C=C2\SC(=O)NC2=O)c(C)n1-c1ccc(-c2ccc(/C=C3\SC(=O)NC3=O)c(Cl)c2)cc1	–	–	–	–	inactive	inactive	–	7.06	4.96	6.11	6.57	1.5	191	13.5	–	–
Cc1cc(/C=C2\SC(=O)NC2=O)c(C)n1-c1ccc(-c2ccc(/C=C3\SC(=O)NC3=O)cc2)cc1	–	–	0.45 - 0.68	–	–	–	–	6.44	< 4.30	5.90	5.98	3.5	> 490	12.5	16.6	Non-Toxic
